Two compounds from paper PMC5498144 (BMB Reports, 2017) can be followed below.

For series [1], the target named is T1, PTPN2 (Homo sapiens, UniProt P17706).
T1 sequence (P17706 1-415): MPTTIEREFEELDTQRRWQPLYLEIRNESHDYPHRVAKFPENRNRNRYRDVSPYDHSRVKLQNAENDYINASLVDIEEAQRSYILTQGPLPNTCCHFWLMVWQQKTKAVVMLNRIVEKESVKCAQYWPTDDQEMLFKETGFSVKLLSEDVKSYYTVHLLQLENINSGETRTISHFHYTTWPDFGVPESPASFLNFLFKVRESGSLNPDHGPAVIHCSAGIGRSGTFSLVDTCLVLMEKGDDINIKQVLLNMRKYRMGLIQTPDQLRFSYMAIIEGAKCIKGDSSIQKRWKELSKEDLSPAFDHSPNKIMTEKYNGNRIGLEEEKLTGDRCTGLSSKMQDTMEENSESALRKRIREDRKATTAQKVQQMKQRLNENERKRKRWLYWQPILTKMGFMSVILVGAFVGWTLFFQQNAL
The experiment in a line: DARTS assay. Particulars: 1 μM pretreatment 20 min, then trypsin on ice; PTPN2/trypsin 100:1. Type of series: binding.

The target of the next series is T2, Laforin (Homo sapiens, UniProt O95278).
T2 sequence (O95278 1-331): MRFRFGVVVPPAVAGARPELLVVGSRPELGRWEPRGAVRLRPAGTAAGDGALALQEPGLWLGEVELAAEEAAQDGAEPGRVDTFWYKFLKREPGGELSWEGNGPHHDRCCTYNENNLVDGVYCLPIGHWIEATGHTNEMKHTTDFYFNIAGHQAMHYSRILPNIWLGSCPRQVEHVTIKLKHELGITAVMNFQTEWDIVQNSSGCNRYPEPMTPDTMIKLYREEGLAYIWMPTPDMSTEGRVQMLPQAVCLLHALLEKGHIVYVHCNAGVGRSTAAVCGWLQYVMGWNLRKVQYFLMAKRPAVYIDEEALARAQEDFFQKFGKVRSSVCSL
Briefly: In vitro phosphatase assay with OMFP as substrate. In kind it is biochemical. The procedure, abridged:
(§1)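 His-tagged human PTPs expressed in E. coli BL21(DE3)-RIL (1 mM IPTG, 37°C, 3 h) and Ni-NTA purified. 100 nM enzyme in 30 mM Tris-HCl pH 7.0, 75 mM NaCl, 1 mM EDTA, 0.4 mM DTT, 0.132% BSA, 1% DMSO final. Test compound (water-dissolved; 0, 5, 10 μM) present; started with 100 μM OMFP; 30 min at 37°C. Fluorescence ex 495/em 535 nm; triplicates; IC50 by curve fitting.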

The target in the next series is T3, CD45 (Homo sapiens, UniProt P08575).
T3 sequence (P08575 653-912 limits assumed): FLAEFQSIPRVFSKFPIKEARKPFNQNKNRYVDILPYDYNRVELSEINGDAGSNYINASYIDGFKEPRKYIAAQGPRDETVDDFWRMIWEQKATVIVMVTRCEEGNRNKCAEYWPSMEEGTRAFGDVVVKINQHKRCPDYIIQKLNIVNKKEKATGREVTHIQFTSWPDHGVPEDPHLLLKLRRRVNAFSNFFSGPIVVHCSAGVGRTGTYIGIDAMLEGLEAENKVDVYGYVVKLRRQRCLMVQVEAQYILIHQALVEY
The experiment in a line: In vitro phosphatase assay with OMFP as substrate. Type of series: biochemical. The procedure, abridged: as §1

The target in the next series is PTEN (Homo sapiens, UniProt P60484). Briefly: In vitro phosphatase assay with OMFP as substrate. In kind it is biochemical. The gist of the method: as §1
The target of series [2] is T1, PTPN2. Briefly: Kinetic analysis. Type of series: biochemical.
The subject of the next series is HEK 293 cells. The experiment in a line: Cell viability assay. Type of series: cell-based, human. Particulars: 6 h, up to 1.5 μM (tested 1, 1.5, 2, 3 μM). The procedure, abridged:
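HEK 293 cells grown in DMEM with 10% FBS and 1% penicillin/streptomycin under 5% CO2. Seeded at 1.5 × 10^6 cells/well and left overnight, then exposed to test compound (1, 1.5, 2, 3 μM) for 6 h. Water-soluble tetrazolium reagent added for 1 h at 37°C; absorbance read at 450 nm against a 650 nm reference. Mean ± SEM of three independent experiments; Student's t-test versus untreated.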

A further series deals with T4, DUSP23 (Homo sapiens, UniProt Q9BVJ7).
T4 sequence (Q9BVJ7 1-150): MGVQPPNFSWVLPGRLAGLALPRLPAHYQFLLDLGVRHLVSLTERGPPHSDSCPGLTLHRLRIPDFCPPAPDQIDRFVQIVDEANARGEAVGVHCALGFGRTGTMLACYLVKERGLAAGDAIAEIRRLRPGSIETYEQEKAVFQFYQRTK
Briefly: In vitro phosphatase assay with OMFP as substrate. In kind it is biochemical. The gist of the method: as §1

The next series deals with T5, DUSP8 (Homo sapiens, UniProt Q13202).
T5 sequence (Q13202 1-625): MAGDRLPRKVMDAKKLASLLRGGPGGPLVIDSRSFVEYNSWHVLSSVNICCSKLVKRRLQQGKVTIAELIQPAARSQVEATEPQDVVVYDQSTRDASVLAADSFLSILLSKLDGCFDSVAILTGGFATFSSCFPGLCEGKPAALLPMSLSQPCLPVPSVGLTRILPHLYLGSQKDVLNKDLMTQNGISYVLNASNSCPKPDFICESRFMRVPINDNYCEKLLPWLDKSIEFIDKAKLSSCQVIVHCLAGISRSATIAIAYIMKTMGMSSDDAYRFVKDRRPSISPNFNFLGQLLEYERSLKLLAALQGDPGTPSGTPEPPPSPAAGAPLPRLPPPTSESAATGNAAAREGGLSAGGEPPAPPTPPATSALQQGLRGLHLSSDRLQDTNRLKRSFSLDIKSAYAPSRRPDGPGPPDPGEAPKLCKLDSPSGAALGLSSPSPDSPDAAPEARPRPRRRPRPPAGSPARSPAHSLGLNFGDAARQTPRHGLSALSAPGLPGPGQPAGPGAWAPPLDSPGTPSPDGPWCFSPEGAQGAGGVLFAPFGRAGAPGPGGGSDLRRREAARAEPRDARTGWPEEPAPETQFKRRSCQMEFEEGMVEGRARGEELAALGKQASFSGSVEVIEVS
The experiment in a line: In vitro phosphatase assay with OMFP as substrate. Type of series: biochemical. The gist of the method: as §1

A further series addresses DUSP3 (Homo sapiens, UniProt P51452). Briefly: In vitro phosphatase assay with OMFP as substrate. In kind it is biochemical. The gist of the method:
as §1

The target of the next series is T6, SSH3 (Homo sapiens, UniProt Q8TE77).
T6 sequence (Q8TE77 1-659): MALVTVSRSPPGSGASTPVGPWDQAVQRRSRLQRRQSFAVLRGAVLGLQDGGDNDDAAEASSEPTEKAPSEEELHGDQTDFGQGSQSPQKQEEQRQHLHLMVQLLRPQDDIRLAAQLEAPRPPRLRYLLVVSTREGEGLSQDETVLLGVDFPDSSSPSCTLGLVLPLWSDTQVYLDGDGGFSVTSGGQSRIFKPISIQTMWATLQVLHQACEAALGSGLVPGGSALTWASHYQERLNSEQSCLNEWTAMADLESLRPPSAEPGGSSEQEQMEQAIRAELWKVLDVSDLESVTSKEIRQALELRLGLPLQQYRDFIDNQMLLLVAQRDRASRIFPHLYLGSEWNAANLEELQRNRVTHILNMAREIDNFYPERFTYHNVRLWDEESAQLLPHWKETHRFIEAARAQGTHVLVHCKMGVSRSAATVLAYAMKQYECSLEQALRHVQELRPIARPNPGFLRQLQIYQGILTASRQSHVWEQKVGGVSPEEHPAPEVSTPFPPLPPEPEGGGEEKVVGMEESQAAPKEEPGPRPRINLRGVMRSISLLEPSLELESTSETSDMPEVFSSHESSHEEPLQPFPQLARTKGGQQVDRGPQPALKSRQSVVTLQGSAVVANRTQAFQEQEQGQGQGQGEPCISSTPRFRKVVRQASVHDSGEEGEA
The experiment in a line: In vitro phosphatase assay with OMFP as substrate. Type of series: biochemical. The gist of the method: as §1

The target of a further series is T7, Cdc25B (Homo sapiens, UniProt P30305).
T7 sequence (P30305 1-580): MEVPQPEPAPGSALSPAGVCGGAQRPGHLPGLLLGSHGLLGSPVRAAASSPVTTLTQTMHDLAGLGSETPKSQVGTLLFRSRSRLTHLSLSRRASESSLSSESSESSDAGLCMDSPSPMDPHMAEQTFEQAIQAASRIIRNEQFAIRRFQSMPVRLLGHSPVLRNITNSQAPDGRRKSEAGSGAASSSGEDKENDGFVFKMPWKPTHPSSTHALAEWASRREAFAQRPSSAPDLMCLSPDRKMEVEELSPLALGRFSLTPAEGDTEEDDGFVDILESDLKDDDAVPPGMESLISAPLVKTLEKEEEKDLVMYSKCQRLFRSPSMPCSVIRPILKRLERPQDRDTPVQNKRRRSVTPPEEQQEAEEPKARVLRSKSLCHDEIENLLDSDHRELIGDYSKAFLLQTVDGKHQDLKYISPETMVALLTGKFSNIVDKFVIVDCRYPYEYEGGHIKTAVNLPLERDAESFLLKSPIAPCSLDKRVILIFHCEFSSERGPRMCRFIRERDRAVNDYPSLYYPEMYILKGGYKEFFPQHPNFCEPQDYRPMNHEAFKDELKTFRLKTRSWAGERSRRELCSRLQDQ
Briefly: In vitro phosphatase assay with OMFP as substrate. In kind it is biochemical. The procedure, abridged: as §1

The test system of series [3] is PTPN2-mediated dephosphorylation of STAT3 at Tyr-705. In kind it is cell-based, human. Particulars: HEK 293 cells with FLAG-PTPN2, 1.5 μM 6 h, then IL-6 10 ng/ml 30 min. The procedure, abridged:
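HEK 293 cells transfected with FLAG-PTPN2 wild type or catalytically dead C216S plasmid using polyethylenimine. After 42 h, treated with test compound (1.5 μM) for 6 h, then IL-6 (10 ng/ml) for 30 min. Cells lysed in PTP lysis buffer. Immunoblots probed for phospho-STAT3 Tyr-705 and total STAT3, detected by ECL and quantified by densitometry relative to the IL-6-stimulated group.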

The target of another series is T8, DUSP18 (Homo sapiens, UniProt Q8NEJ0).
T8 sequence (Q8NEJ0 1-188): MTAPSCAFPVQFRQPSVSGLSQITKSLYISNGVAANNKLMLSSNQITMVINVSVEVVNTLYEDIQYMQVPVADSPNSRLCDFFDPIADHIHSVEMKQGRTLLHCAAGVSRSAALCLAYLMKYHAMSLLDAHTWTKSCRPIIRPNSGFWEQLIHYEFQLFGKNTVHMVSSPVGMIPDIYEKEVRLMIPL
The experiment in a line: In vitro phosphatase assay with OMFP as substrate. In kind it is biochemical. The procedure, abridged: as §1

Sequence of DUSP3 (P51452 whole entry, species assumed): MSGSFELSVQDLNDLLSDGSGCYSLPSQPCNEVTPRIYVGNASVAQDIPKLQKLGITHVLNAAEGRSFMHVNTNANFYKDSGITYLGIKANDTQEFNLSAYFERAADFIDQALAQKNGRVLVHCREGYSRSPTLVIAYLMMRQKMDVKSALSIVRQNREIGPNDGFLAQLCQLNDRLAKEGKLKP
Sequence of PTEN (P60484 whole entry, species assumed): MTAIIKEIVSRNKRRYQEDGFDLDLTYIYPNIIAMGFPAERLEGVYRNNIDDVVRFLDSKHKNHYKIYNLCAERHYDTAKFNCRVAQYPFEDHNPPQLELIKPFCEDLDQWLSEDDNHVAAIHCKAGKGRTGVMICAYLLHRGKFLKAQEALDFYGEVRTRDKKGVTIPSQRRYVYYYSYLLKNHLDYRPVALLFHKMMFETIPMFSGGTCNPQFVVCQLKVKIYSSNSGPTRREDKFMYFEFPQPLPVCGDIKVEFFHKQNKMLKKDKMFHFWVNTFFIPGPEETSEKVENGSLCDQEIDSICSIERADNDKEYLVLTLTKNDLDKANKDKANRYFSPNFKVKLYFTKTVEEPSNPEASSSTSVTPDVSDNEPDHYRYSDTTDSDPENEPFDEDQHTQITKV

Regarding `O=S(=O)(F)Cc1ccccc1` [PMSF, phenylmethylsulfonyl fluoride], on PTPN2 [1], the “Proteolysis of PTPN2 by trypsin (DARTS)” value is “decreased”.

As usually defined, the IC50 is the midpoint of a concentration-inhibition curve. For orientation: Ki means a measure of affinity in units of concentration, obtained from inhibition or displacement. For `CC(C)(C)C(=O)Nc1ccc2c(c1)C(=O)C(=O)c1ccccc1-2` [PTP inhibitor XIX, N-[9, 10-dioxo-9, 10-dihydro-phenanthren-2-yl]-2,2-dimethyl-propionamide], the IC50 was > 100 µM against Laforin; 0.86 ± 0.03 µM at CD45; 1.78 ± 0.34 µM against PTEN; > 50 µM against DUSP23; > 50 µM at DUSP8; > 50 µM on DUSP3. For the same compound, the half-maximal inhibitory concentration (IC50) on SSH3, at Cdc25B and against DUSP18 was > 50 µM in each case. On PTPN2 [2], this compound came in with a Ki of 0.76 ± 0.08 µM. Besides, in the series with HEK 293 cells, the “Cytotoxic effects (cell viability)” value was “no apparent cytotoxic effects”. Besides, the “PTPN2-mediated dephosphorylation of STAT3 at Tyr-705” value in series [3] is given as “inhibited”.
